CHO parental Ca = counter-screen: ATP calcium response change in parental CHO cells; parental CHO-K1, ATP-induced calcium, Fluo-8 fluorescence; inhibition, % at 5.6 µM; hit rate 0.63% among 330,000;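 active = inhibition above that plate's mean sample inhibition plus 3 SD, cut at about 26% in these data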;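 note: 0% = ATP-challenged DMSO wells and 100% = DMSO wells without ATP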
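Test system: parental CHO cells; detection: calcium-sensitive Fluo-8 fluorescence; evaluation: percent inhibition of calcium signal; also added: ATP as calcium-mobilizing challenge; repeats: one well per compound; control set: ATP-challenged DMSO wells low, unchallenged DMSO wells high; compound: single nominal dose of 5.6 µM per compound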
TAAR1 antag = antagonists of human TAAR1; inhibition, % at 3 µM; hit rate 1.5% among 360,000; CHO RD-HGA16 TAAR1, Fluo-8 calcium fluorescence, antagonist; AID 624466; Q96RJ0;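 active = inhibition above a per-plate cutoff, the mean inhibition of test compounds on that plate plus 3 SD, cut at about 49% in these data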;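 note: 0% = DMSO plus EC80 beta-PEA response and 100% = DMSO alone without agonist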
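Test system: RD-HGA16 CHO cells with stable hTAAR1 and Gα16 / Probe or stimulus: EC80 β-phenethylamine stimulus / Times: seeding 17-24 h prior, 75-min 37 °C, 30-min RT dye loading / Detection: Fluo-8 calcium-sensitive fluorescence / Read-out basis: % inhibition scaled between DMSO and EC80 PEA controls / Repeats: singlicate, one well per test compound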
TAAR1 ag = agonists of human TAAR1 | CHO RD-HGA16 TAAR1, Fluo-8 calcium fluorescence; vehicle wells 0%, saturating PEA agonist 100% | activation, % at 3 µM | hit rate 0.99% among 360,000;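 active = activation above the mean activation of all test compounds in the run plus 3 SD, cut at about 38% in these data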
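Assay system: CHO-derived RD-HGA16 cells with stable Gα16 and human TAAR1; timing: 17-24 h seeding, 75 min 37 °C dye, 30 min RT; read-out: % activation from peak over basal fluorescence ratio, DMSO-to-PEA scaled; measured by: kinetic Fluo-8 calcium fluorescence; benchmarks: low control DMSO, high control PEA (EC100); doses: 3 µM single concentration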
OX1R antag-1 = human HCRTR1 antagonism | O43613 | CHO/OX1R cells, Fluo-8 calcium fluorescence, orexin A | inhibition, % at 5 µM | hit rate 0.43% among 330,000;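 active = inhibition above its plate's threshold, mean inhibition of all tested compounds on the plate plus 3 SD, cut at about 37% in these data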;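 note: 0% = orexin A challenge wells and 100% = SB-334867-A antagonist wells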
Target sequence (O43613 whole entry, looked up): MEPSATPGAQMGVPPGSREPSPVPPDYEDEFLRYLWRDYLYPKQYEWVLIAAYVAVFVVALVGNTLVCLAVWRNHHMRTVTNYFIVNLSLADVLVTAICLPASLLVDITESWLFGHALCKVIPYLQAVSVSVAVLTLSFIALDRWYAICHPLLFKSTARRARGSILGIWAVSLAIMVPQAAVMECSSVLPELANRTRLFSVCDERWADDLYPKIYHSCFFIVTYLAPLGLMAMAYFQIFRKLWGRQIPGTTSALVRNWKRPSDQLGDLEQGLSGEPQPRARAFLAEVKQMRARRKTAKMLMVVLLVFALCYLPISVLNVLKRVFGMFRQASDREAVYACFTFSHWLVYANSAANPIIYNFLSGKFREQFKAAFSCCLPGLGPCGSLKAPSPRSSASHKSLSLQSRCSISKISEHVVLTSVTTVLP
GPR7 antag = antagonists of human GPR7 (neuropeptides B/W receptor 1); P48145; GPR7-expressing cells, fluorescence antagonist assay; inhibition, % at 4.4 µM; hit rate 1.1% among 290,000; AID 1861; in the data active = inhibition above about 16%, passing the limit was not always enough;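 note: cells stimulated with the agonist NPW; 0% = agonist with vehicle and 100% = vehicle without agonist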
OX1R antag-2 = antagonists of human orexin 1 receptor (OX1R); hit rate 1.8% among 330,000; O43613; OX1R-expressing cells, FRET antagonist read-out; inhibition, % at 6.6 µM; in the data active = inhibition mostly above about 38%, no sharp cut-off; inactive = mostly below about 40%;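 note: 0% = agonist challenge alone and 100% = reference antagonist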
The depositor's hits bear a star; · = not tested or not shown. Shown are actives, neighbours in structure and some others; about 4.6% of the full set was active somewhere.

SMILES	CHO parental Ca	TAAR1 antag	TAAR1 ag	OX1R antag-1	GPR7 antag	OX1R antag-2
COc1cccc(/C=N/NC(=O)CSCC(=O)Nc2ccccc2)c1O	-16	0	7	-13	-8	59*
CCOC(=O)c1ccc(NC(=O)c2cc3c(s2)CCC3)cc1	-7	-47	0	-5	-8	70*
CCO[C@H]1OC(C(=O)NCc2ccccc2)=C[C@@H](c2cn(C(C)=O)c3ccccc23)[C@@H]1CCCO	-4	18	45*	-15	11	18
CCOC(=O)N1CCN(C(=O)c2ccc3c(=O)n(Cc4ccccc4OC)c(=S)[nH]c3c2)CC1	-5	21	12	-29	12	15
CCCn1c(=N)c(C(=O)NCc2ccc3c(c2)OCO3)cc2c(=O)n3cccc(C)c3nc21	-17	-10	5	-27	-2	37
Cc1nc(SC2CC(=O)N(c3ccccc3)C2=O)n[nH]1 (stereo unspecified)	-2	-6	6	0	-4	-4
CC(C)(C)S(=O)N1C[C@@H]2CC(=O)C=C2[C@H]1CCO (stereo partly specified)	·	0	2	·	·	·
C=CCn1c(C)cc(C2=NNC(=NCc3ccccc3)SC2)c1C	-7	-14	2	-11	-5	7
CCCCCCCn1c2c(c(=N)c3c1CCC3)CCCC2	·	12	12	·	62*	·
Cc1ccc(-c2ccc(CN3C(CC(C)C)C(=O)N(Cc4cn(CCC5OCCCO5)nn4)CCS3(=O)=O)cc2)cc1 (stereo unspecified)	·	58*	10	·	·	·
O=C(NC1CC1)c1ccc2c(c1)N(Cc1ccc(Cl)cc1)CCS2	-35	-10	-4	-22	11	46*
CCCCCNC(=O)[C@@H]1CSC2c3ccccc3C(=O)N21 (stereo partly specified)	-19	-30	1	-29	-2	-3
CCCCNC(=O)C1C2C=CC(C2)C1C(=O)O (stereo unspecified)	-4	-5	42*	-4	1	-21
COc1ccc(S(=O)(=O)Cc2ccc(C(=O)N3CCN(c4cccc(C)c4C)CC3)o2)cc1	48*	33	0	7	-1	11
O=C1NC(=S)NC1=Cc1ccccc1O	·	12	47*	·	·	·
CC1CCCC(NC(=O)c2cccc(S(=O)(=O)N3CCOCC3)c2)C1C (stereo unspecified)	·	-18	2	·	·	·
CC(=O)c1cn(CCOc2ccccc2C)c2ccccc12	41*	27	10	22	26	37
COC(=O)[C@]12CCCCC=C1N(CCc1ccc(OC)c(OC)c1)C(=O)[C@H](CC(=O)N1CCCCC1)C2	·	52*	12	·	·	·
CCN(CC)c1ccc(C(=C2C=CC(=[N+](CC)CC)C=C2)c2ccc(S(=O)(=O)O)cc2S(=O)(=O)[O-])cc1	·	-6	2	·	·	·
CCN(C[C@H]1N[C@@](Cc2ccccc2)(C(=O)OC)[C@H]2C(=O)N(Cc3ccccc3)C(=O)[C@@H]12)C(=O)Nc1ccc(C(F)(F)F)cc1	10	2	7	29	·	37*
Fc1ccccc1NC(=S)NCCc1ccccc1	3	6	56*	-5	-2	19
CCOC(=O)c1nn(-c2ccc(C)cc2)c(=O)c2c(N)scc12	-18	-2	10	-17	-9	77*
O=C(Cn1c(C(=O)N2CCN(C3CCCCC3)CC2)cc2sccc21)c1ccccc1	-21	15	7	-30	20*	11
CC(=O)NC(c1cccc(F)c1)c1nc(-c2ccc(N(C)C)cc2)cs1 (stereo unspecified)	·	-5	1	·	·	·
O=C(COC(=O)c1ccccc1)Nc1ncc([N+](=O)[O-])s1	-1	9	5	21	·	37*
SMILES	CHO parental Ca	TAAR1 antag	TAAR1 ag	OX1R antag-1	GPR7 antag	OX1R antag-2
CCOC(=O)C1CC2=C(CCCC2=O)N(Cc2ccccc2)C1=O (stereo unspecified)	·	4	3	·	·	·
C[C@]12Cc3ccccc3C1CC1=N[C@@H](C3CCCCC3)O[C@@]13C[C@@H]2C(=O)N3C1CCN(Cc2ccccc2)CC1 (stereo partly specified)	·	-42	-2	·	·	·
C[C@H](O)[C@@H]1CN2CCc3ccc(-c4ccc5c(c4)OCO5)cc3[C@@H]2C[C@@H]1N(C)C(=O)c1ccco1	·	-11	-1	·	·	·
CN(C(=O)c1cccnc1)c1nc(-c2ccccc2)cs1	51*	-3	6	13	8	13
CC(C)C[C@H](NC(=O)N1CCOCC1)C(=O)N1CCC[C@H]1C(=O)NCc1ccccc1	·	-21	4	·	·	·
COc1ccc(N2C(=O)c3ccccc3NC(=O)C2C(=O)NCC(C)C)cc1 (stereo unspecified)	·	-10	4	·	·	·
C=CCCC(=O)N1C[C@H]2CCN(C)[C@H]2C[C@H]1c1ccccc1Br	·	-4	-1	·	·	·
CCC(COC)Oc1cc(NCc2ccccc2)c2ncn(C(C)C)c2c1 (stereo unspecified)	-3	7	17	13	·	35*
O=C(CC1Sc2ccccc2NC1=O)OC(C(=O)NCCc1ccccc1)c1cccnc1 (stereo unspecified)	-9	53*	23	-11	-6	8
CCOc1ccc(N(CC(=O)NCCc2ccc(C)cc2)S(=O)(=O)c2c(C)noc2C)cc1	-31	-23	3	-31	-15	14
CCN1/C(=C/C=C/c2sc3ccccc3[n+]2CC)Sc2ccccc21	61*	·	·	36	·	41*
COc1cccc(-c2nn(-c3ccc(C)cc3)cc2C(=O)N2CCc3cc(OC)c(OC)cc3C2)c1	-25	63*	7	27	·	46*
O=C(NCc1ccccc1)C(c1cccs1)N(Cc1cccs1)C(=O)c1cnccn1 (stereo unspecified)	-15	50*	17	-12	-8	29
Cc1ccccc1CN1[C@@H](C)[C@H](c2ccccc2)Oc2cccc(N3CCCC(C)C3)c2S1(=O)=O (stereo partly specified)	·	-21	1	·	·	·
Cc1sc(NC(=O)c2ccc(Br)s2)c(C(N)=O)c1C	-13	-16	4	-18	10	21
CCCCCC[n+]1ccccc1/C=C/c1ccc(N(C)C)cc1	·	70*	30	·	·	·
Cc1noc(C)c1CSc1nc2ccccc2nc1NS(=O)(=O)c1ccc(Cl)cc1	-8	·	·	-9	-11	61*
COC(=O)C1=C(C)N(Cc2ccccc2C(F)(F)F)C(=NCC2CC2)NC1c1ccc(F)cc1 (stereo unspecified)	·	-1	18	·	·	·
CCN(CC(=O)Nc1c(F)cccc1F)C(=O)Cc1c(C)nc2ccccc2c1C	-18	-4	1	-12	·	1
O=C(/C=C/c1cccc([N+](=O)[O-])c1)N1CCN(c2ccccc2F)CC1	-23	-8	-3	-10	1	21
O=C(c1cnn2c(C(F)(F)F)cc(-c3ccco3)nc12)N1CCCCCC1	-15	-8	3	-15	3	25
Cc1nn(C)c(C)c1N1C(=O)c2cccc3c(Br)ccc(c23)C1=O	3	9	17	2	-15	62
